The results in this text go back to ChEMBL document CHEMBL1153534, “Design and synthesis of androgen receptor antagonists with bulky side chains for overcoming antiandrogen resistance” (J Med Chem, 2009).

Assay [1] deals with PC-3. Description: Antiandrogenic activity in human PC3 cells expressing androgen receptor H874Y mutant assessed as inhibition of DHT-induced ARE-dependent transactivation at 1 uM after 24 hrs by luciferase reporter gene assay. The assay is classed as cell-based. An outline of the steps:
(§1)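 PC-3 cells, which lack endogenous AR, transiently transfected with plasmids expressing human AR (WT, T877A, W741C or H874Y) plus an ARE-driven MMTV-luc reporter. Cells were treated with or without 0.1 nM DHT. Firefly luciferase was standardized to a Renilla control and normalized to the 0.1 nM DHT signal. Mean ± sd.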

In assay [2] the test system is PC-3. Description: Suppression of DHT-stimulated growth of human PC3 cells after 72 hrs with increasing concentration of DHT. The class given is functional, cell-based.
Assay [3] has as its target T1, Progesterone receptor (Homo sapiens) (UniProt P06401).
T1 sequence (whole entry): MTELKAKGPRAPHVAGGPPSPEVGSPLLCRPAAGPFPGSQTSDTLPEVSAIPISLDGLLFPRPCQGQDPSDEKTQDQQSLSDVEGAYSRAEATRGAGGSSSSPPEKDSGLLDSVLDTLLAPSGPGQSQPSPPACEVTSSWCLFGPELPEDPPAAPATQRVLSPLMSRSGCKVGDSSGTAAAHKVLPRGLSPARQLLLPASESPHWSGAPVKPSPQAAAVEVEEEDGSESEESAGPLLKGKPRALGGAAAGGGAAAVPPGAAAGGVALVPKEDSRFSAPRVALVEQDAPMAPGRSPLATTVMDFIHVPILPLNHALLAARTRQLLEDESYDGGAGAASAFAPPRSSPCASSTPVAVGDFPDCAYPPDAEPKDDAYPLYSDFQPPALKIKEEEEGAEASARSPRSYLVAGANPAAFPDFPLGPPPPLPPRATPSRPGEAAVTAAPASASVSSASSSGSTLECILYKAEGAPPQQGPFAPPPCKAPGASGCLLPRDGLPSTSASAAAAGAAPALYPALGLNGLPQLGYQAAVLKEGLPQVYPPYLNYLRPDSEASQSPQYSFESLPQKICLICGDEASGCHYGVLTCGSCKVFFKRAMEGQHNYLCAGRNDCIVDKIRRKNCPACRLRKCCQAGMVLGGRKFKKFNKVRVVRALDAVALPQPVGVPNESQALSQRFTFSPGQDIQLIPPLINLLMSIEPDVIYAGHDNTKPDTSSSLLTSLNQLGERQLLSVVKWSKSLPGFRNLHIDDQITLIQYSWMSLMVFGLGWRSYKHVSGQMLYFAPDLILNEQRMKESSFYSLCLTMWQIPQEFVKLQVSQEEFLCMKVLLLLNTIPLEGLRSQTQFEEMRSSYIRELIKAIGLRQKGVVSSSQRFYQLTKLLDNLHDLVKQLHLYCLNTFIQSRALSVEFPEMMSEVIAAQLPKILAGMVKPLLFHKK
Description: Agonist activity at human PR B-form expressed in human PC3 cells assessed as receptor transactivation at 0.1 uM after 24 hrs by luciferase reporter gene assay. The class given is functional, cell-based. Conditions: PC-3. An outline of the steps: (§2)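 PC-3 cells carrying a luciferase reporter for transactivation by the human PR B form. Antagonist mode used 10 nM R5020 as the agonist. Agonist mode ran in the absence of R5020. Luciferase read-out.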
Background: A reporter such as luciferase makes a cellular process visible.

The test system of assay [4] is LNCaP. Description: Cytotoxicity against human LNCAP cells after 72 hrs by MTT assay. The class given is functional, cell-based.
The target of assay [5] is T2, Androgen receptor (Homo sapiens) (UniProt P10275).
T2 sequence (whole entry): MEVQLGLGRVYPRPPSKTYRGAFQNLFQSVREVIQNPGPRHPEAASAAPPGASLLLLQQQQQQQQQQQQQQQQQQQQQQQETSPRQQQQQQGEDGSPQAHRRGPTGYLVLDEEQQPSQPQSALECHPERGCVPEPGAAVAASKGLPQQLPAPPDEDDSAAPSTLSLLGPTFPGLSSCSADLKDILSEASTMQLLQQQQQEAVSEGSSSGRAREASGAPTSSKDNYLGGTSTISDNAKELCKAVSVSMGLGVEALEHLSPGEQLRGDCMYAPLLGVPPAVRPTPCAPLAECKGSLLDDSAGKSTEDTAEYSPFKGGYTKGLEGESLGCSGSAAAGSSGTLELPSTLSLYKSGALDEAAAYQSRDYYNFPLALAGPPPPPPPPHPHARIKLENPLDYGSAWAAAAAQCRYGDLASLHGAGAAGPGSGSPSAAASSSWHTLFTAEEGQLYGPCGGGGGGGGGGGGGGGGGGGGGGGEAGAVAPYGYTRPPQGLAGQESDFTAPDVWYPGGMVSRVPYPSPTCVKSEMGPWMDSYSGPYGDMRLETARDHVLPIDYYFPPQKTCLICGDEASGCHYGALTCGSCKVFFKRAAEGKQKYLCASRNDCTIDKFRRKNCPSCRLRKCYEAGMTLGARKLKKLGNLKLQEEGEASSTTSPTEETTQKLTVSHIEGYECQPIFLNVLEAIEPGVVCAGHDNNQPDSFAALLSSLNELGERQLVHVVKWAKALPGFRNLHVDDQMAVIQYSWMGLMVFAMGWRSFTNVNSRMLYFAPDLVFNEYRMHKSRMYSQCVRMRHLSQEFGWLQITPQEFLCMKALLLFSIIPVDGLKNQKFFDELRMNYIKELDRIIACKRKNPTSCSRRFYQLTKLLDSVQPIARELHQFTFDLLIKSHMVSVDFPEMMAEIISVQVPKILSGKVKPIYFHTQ
Description: Antiandrogenic activity in human PC3 cells expressing wild-type androgen receptor assessed as inhibition of DHT-induced ARE-dependent transactivation at 1 uM after 24 hrs by luciferase reporter gene assay. The class given is cell-based. The following applies: PC-3. A digest of the protocol:
as §1

For assay [6], the system named is LNCaP. In words: Suppression of DHT-stimulated growth of human LNCAP cells after 72 hrs with increasing concentration of DHT. The class given is functional, cell-based.
Assay [7] is described as follows: Cytotoxicity against human MDA PCa 2b cells after 72 hrs by MTT assay. The class given is functional, cell-based.
Assay [8] deals with PC-3. Description: Activity in human PC3 cells expressing androgen receptor H874Y mutant assessed as ARE-dependent transactivation at 0.1 uM after 24 hrs by luciferase reporter gene assay in absence of DHT. The assay is classed as cell-based. A digest of the protocol:
as §1

Assay [9] has as its target T1, Progesterone receptor (Homo sapiens). In words: Agonist activity at human PR B-form expressed in human PC3 cells assessed as receptor transactivation at 1 uM after 24 hrs by luciferase reporter gene assay. Conditions: PC-3. The assay is classed as functional, cell-based. An outline of the steps:
as §2

Assay [10] concerns Androgen receptor (Homo sapiens), P10275 [T878A]. In words: Activity in human PC3 cells expressing androgen receptor T877A mutant assessed as ARE-dependent transactivation at 0.1 uM after 24 hrs by luciferase reporter gene assay in absence of DHT. The class given is cell-based. Conditions: PC-3. A digest of the protocol:
as §1

For assay [11], the system named is LNCaP. Description: Suppression of DHT-stimulated growth of human LNCAP cells after 72 hrs. The class given is functional, cell-based.

The source made the active and inactive calls. The calls are words filed in the database; no cut-off is given here.

Chain of Androgen receptor (Homo sapiens), P10275 [T878A] (P10275 whole entry T878A): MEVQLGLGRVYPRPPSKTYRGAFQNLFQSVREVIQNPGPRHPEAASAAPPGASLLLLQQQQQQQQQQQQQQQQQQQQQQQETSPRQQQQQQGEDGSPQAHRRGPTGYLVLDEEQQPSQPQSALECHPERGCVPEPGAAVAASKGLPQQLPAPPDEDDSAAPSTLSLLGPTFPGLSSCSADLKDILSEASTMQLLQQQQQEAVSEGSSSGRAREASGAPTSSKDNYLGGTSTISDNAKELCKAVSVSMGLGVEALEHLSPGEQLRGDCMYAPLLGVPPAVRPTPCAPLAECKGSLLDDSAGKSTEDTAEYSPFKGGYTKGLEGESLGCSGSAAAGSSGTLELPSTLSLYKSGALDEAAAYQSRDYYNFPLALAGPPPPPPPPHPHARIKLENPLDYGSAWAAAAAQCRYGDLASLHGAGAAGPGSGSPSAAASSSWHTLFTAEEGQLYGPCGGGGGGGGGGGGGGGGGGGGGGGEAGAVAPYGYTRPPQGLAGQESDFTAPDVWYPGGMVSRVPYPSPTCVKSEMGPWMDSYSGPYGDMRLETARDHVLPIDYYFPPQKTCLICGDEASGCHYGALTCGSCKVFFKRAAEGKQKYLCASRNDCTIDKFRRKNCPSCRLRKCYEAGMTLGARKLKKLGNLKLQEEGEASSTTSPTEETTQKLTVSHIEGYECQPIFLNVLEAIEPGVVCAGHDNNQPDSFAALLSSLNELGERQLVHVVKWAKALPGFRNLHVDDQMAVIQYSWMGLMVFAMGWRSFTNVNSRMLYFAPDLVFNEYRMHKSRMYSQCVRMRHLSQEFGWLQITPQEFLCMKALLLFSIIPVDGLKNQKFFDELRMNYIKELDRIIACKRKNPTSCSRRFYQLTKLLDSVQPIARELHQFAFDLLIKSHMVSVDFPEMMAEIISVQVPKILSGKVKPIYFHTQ

As to `COc1cc(/C=C(\C(=O)/C=C/C2=C(C)CCCC2(C)C)C(=O)/C=C/c2ccc(O)c(OC)c2)ccc1O`, the outcome (with PC-3 [1]; in the assay with PC-3 [2]; in assay [5]) was Active. In addition, the outcome (in [3]; in the assay with LNCaP [6]; in the assay with PC-3 [8]; in assay [9]; in assay [10]) was inactive. For the same compound, the results for the IC50 (in the assay with LNCaP [4]; in assay [7]) were 1300 nM and 2500 nM, respectively. For the same compound, in the assay with LNCaP [11], the Activity entry is “Dose-dependent effect”.

Usually IC50 stands for the midpoint of a concentration-inhibition curve.
